According to PMC6360136 (Investigational new drugs, 2018):

What was measured:
[1] = tested on: orthotopic pancreatic PDX tumor; experiment: Ki-67 staining of PDX tumors; format: in vivo, NSG mice; conditions: PDX tumors at euthanasia, 0.25 mg/kg i.p. every other day, vs vehicle
Outline: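 Orthotopic PDX mice received test compound 0.25 mg/kg i.p. or DMSO every other day. At endpoint, tumours were formalin-fixed and paraffin-embedded, and 5 micron sections were cut. Sections were stained for Ki-67 (proliferation) or by TUNEL (apoptosis). Ki-67 was scored as the average number of positive cells per high-power field by image analysis.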

PANC-1 cells = experiment: Cell viability assay; format: cell-based, human; conditions: PANC-1 cells, MTT, 48 h
EC46 cells = experiment: Cell viability assay; format: cell-based, human; conditions: EC46 primary pancreatic cancer cells, MTT, 48 h
[2] = Tissue distribution and pharmacokinetic study; format: in vivo; conditions: single 1 mg/kg, NSG mice
Outline: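 Female NSG mice (4–10 weeks) received a single 1 mg/kg dose, either i.v. in 10% EtOH/5% Tween-80/85% saline or i.p. in DMSO; 3 mice per time point. Plasma and tissues were collected at 10 min and 1, 3, 8, 24 and 48 h. Tissues were homogenised in PBS, proteins precipitated in acetonitrile/methanol with harmine internal standard, and samples quantified by positive-ESI MRM LC-MS/MS against matrix calibration curves. PK parameters came from noncompartmental analysis.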

CC[C@H](C)[C@@H]1C(=O)N2CCC[C@@H]2C(=O)O[C@H](C(C)(C)C)C[C@@H](C)C[C@@H](O)C(C)(C)C2=N[C@H](CCC(=O)N[C@@H](Cc3ccc(OC)cc3)C(=O)N(C)[C@@H](C)C(=O)N1C)CS2 [Apra S10, apratoxin S10]
decrease in the number of cells undergoing proliferation (Ki-67) [1]: > 50% | GI50 (PANC-1 cells): 2.75 nM | GI50 (EC46 cells): 0.32 nM | AUC (area under the concentration-time curve to infinity) ([2]; Brain, IP): 3067 ng·h/mL | AUCt (area under the concentration-time curve) ([2]; Brain, IP): 727 ng·h/mL | CL/F (clearance) ([2]; Brain, IP): 5.43 mL/min/kg | Cmax (peak concentration) ([2]; Brain, IP): 18 ng/mL | Ke (elimination rate constant) ([2]; Brain, IP): 0.006 h⁻¹ | MRT (mean residence time) ([2]; Brain, IP): 170.68 h | Tmax (time to peak concentration) ([2]; Brain, IP): 0.17 h | Vz/F (volume of distribution) ([2]; Brain, IP): 55.015 L/kg | t1/2 (half-life) ([2]; Brain, IP): 116.95 h | AUC (area under the concentration-time curve to infinity) ([2]; Brain, IV): 2442 ng·h/mL | AUCt (area under the concentration-time curve) ([2]; Brain, IV): 874 ng·h/mL | CL/F (clearance) ([2]; Brain, IV): 6.82 mL/min/kg | Cmax (peak concentration) ([2]; Brain, IV): 63 ng/mL | Ke (elimination rate constant) ([2]; Brain, IV): 0.009 h⁻¹ | MRT (mean residence time) ([2]; Brain, IV): 110.88 h | Tmax (time to peak concentration) ([2]; Brain, IV): 0.17 h | Vz/F (volume of distribution) ([2]; Brain, IV): 46.571 L/kg | t1/2 (half-life) ([2]; Brain, IV): 78.84 h | AUC (area under the concentration-time curve to infinity) ([2]; Kidney, IP): 5559 ng·h/mL | AUCt (area under the concentration-time curve) ([2]; Kidney, IP): 4508 ng·h/mL | CL/F (clearance) ([2]; Kidney, IP): 3 mL/min/kg | Cmax (peak concentration) ([2]; Kidney, IP): 403 ng/mL | Ke (elimination rate constant) ([2]; Kidney, IP): 0.036 h⁻¹ | MRT (mean residence time) ([2]; Kidney, IP): 25.57 h | Tmax (time to peak concentration) ([2]; Kidney, IP): 1.00 h | Vz/F (volume of distribution) ([2]; Kidney, IP): 5.02 L/kg | t1/2 (half-life) ([2]; Kidney, IP): 19.34 h | AUC (area under the concentration-time curve to infinity) ([2]; Kidney, IV): 3345 ng·h/mL | AUCt (area under the concentration-time curve) ([2]; Kidney, IV): 3285 ng·h/mL | CL/F (clearance) ([2]; Kidney, IV): 4.98 mL/min/kg | Cmax (peak concentration) ([2]; Kidney, IV): 753 ng/mL | Ke (elimination rate constant) ([2]; Kidney, IV): 0.077 h⁻¹ | MRT (mean residence time) ([2]; Kidney, IV): 9.34 h | Tmax (time to peak concentration) ([2]; Kidney, IV): 0.17 h | Vz/F (volume of distribution) ([2]; Kidney, IV): 3.892 L/kg | t1/2 (half-life) ([2]; Kidney, IV): 9.03 h | AUC (area under the concentration-time curve to infinity) ([2]; Liver, IP): 7951 ng·h/mL | AUCt (area under the concentration-time curve) ([2]; Liver, IP): 7485 ng·h/mL | CL/F (clearance) ([2]; Liver, IP): 2.1 mL/min/kg | Cmax (peak concentration) ([2]; Liver, IP): 945 ng/mL | Ke (elimination rate constant) ([2]; Liver, IP): 0.067 h⁻¹ | MRT (mean residence time) ([2]; Liver, IP): 12.77 h | Tmax (time to peak concentration) ([2]; Liver, IP): 0.17 h | Vz/F (volume of distribution) ([2]; Liver, IP): 1.865 L/kg | t1/2 (half-life) ([2]; Liver, IP): 10.28 h | AUC (area under the concentration-time curve to infinity) ([2]; Liver, IV): 6560 ng·h/mL | AUCt (area under the concentration-time curve) ([2]; Liver, IV): 6095 ng·h/mL | CL/F (clearance) ([2]; Liver, IV): 2.53 mL/min/kg | Cmax (peak concentration) ([2]; Liver, IV): 1127 ng/mL | Ke (elimination rate constant) ([2]; Liver, IV): 0.056 h⁻¹ | MRT (mean residence time) ([2]; Liver, IV): 14.08 h | Tmax (time to peak concentration) ([2]; Liver, IV): 0.17 h | Vz/F (volume of distribution) ([2]; Liver, IV): 2.741 L/kg | t1/2 (half-life) ([2]; Liver, IV): 12.46 h | AUC (area under the concentration-time curve to infinity) ([2]; Lung, IP): 3310 ng·h/mL | AUCt (area under the concentration-time curve) ([2]; Lung, IP): 2321 ng·h/mL | CL/F (clearance) ([2]; Lung, IP): 5.03 mL/min/kg | Cmax (peak concentration) ([2]; Lung, IP): 210 ng/mL | Ke (elimination rate constant) ([2]; Lung, IP): 0.023 h⁻¹ | MRT (mean residence time) ([2]; Lung, IP): 38.38 h | Tmax (time to peak concentration) ([2]; Lung, IP): 0.17 h | Vz/F (volume of distribution) ([2]; Lung, IP): 13.044 L/kg | t1/2 (half-life) ([2]; Lung, IP): 29.93 h | AUC (area under the concentration-time curve to infinity) ([2]; Lung, IV): 2768 ng·h/mL | AUCt (area under the concentration-time curve) ([2]; Lung, IV): 2273 ng·h/mL | CL/F (clearance) ([2]; Lung, IV): 6.02 mL/min/kg | Cmax (peak concentration) ([2]; Lung, IV): 329 ng/mL | Ke (elimination rate constant) ([2]; Lung, IV): 0.041 h⁻¹ | MRT (mean residence time) ([2]; Lung, IV): 24.55 h | Tmax (time to peak concentration) ([2]; Lung, IV): 0.17 h | Vz/F (volume of distribution) ([2]; Lung, IV): 8.837 L/kg | t1/2 (half-life) ([2]; Lung, IV): 16.95 h | AUC (area under the concentration-time curve to infinity) ([2]; Pancreas, IP): 60205 ng·h/mL | AUCt (area under the concentration-time curve) ([2]; Pancreas, IP): 54532 ng·h/mL | CL/F (clearance) ([2]; Pancreas, IP): 0.283 mL/min/kg | Cmax (peak concentration) ([2]; Pancreas, IP): 2883 ng/mL | Ke (elimination rate constant) ([2]; Pancreas, IP): 0.051 h⁻¹ | MRT (mean residence time) ([2]; Pancreas, IP): 17.46 h | Tmax (time to peak concentration) ([2]; Pancreas, IP): 3.00 h | Vz/F (volume of distribution) ([2]; Pancreas, IP): 0.323 L/kg | t1/2 (half-life) ([2]; Pancreas, IP): 13.49 h | AUC (area under the concentration-time curve to infinity) ([2]; Pancreas, IV): 49289 ng·h/mL | AUCt (area under the concentration-time curve) ([2]; Pancreas, IV): 45982 ng·h/mL | CL/F (clearance) ([2]; Pancreas, IV): 0.333 mL/min/kg | Cmax (peak concentration) ([2]; Pancreas, IV): 2348 ng/mL | Ke (elimination rate constant) ([2]; Pancreas, IV): 0.059 h⁻¹ | MRT (mean residence time) ([2]; Pancreas, IV): 14.80 h | Tmax (time to peak concentration) ([2]; Pancreas, IV): 8.00 h | Vz/F (volume of distribution) ([2]; Pancreas, IV): 0.342 L/kg | t1/2 (half-life) ([2]; Pancreas, IV): 11.70 h | AUC (area under the concentration-time curve to infinity) ([2]; Plasma, IP): 1292 ng·h/mL | AUCt (area under the concentration-time curve) ([2]; Plasma, IP): 1251 ng·h/mL | CL/F (clearance) ([2]; Plasma, IP): 12.9 mL/min/kg | Cmax (peak concentration) ([2]; Plasma, IP): 775 ng/mL | Ke (elimination rate constant) ([2]; Plasma, IP): 0.082 h⁻¹ | MRT (mean residence time) ([2]; Plasma, IP): 6.54 h | Tmax (time to peak concentration) ([2]; Plasma, IP): 0.17 h | Vz/F (volume of distribution) ([2]; Plasma, IP): 9.49 L/kg | t1/2 (half-life) ([2]; Plasma, IP): 8.50 h | AUC (area under the concentration-time curve to infinity) ([2]; Plasma, IV): 1303 ng·h/mL | AUCt (area under the concentration-time curve) ([2]; Plasma, IV): 1287 ng·h/mL | CL/F (clearance) ([2]; Plasma, IV): 12.8 mL/min/kg | Cmax (peak concentration) ([2]; Plasma, IV): 1072 ng/mL | Ke (elimination rate constant) ([2]; Plasma, IV): 0.089 h⁻¹ | MRT (mean residence time) ([2]; Plasma, IV): 4.20 h | Tmax (time to peak concentration) ([2]; Plasma, IV): 0.17 h | Vz/F (volume of distribution) ([2]; Plasma, IV): 8.616 L/kg | t1/2 (half-life) ([2]; Plasma, IV): 7.78 h | AUC (area under the concentration-time curve to infinity) ([2]; Salivary gland, IP): 19233 ng·h/mL | AUCt (area under the concentration-time curve) ([2]; Salivary gland, IP): 13009 ng·h/mL | CL/F (clearance) ([2]; Salivary gland, IP): 0.867 mL/min/kg | Cmax (peak concentration) ([2]; Salivary gland, IP): 556 ng/mL | Ke (elimination rate constant) ([2]; Salivary gland, IP): 0.024 h⁻¹ | MRT (mean residence time) ([2]; Salivary gland, IP): 41.75 h | Tmax (time to peak concentration) ([2]; Salivary gland, IP): 3.00 h | Vz/F (volume of distribution) ([2]; Salivary gland, IP): 2.2 L/kg | t1/2 (half-life) ([2]; Salivary gland, IP): 29.33 h | AUC (area under the concentration-time curve to infinity) ([2]; Salivary gland, IV): 26182 ng·h/mL | AUCt (area under the concentration-time curve) ([2]; Salivary gland, IV): 23604 ng·h/mL | CL/F (clearance) ([2]; Salivary gland, IV): 0.633 mL/min/kg | Cmax (peak concentration) ([2]; Salivary gland, IV): 1258 ng/mL | Ke (elimination rate constant) ([2]; Salivary gland, IV): 0.048 h⁻¹ | MRT (mean residence time) ([2]; Salivary gland, IV): 19.56 h | Tmax (time to peak concentration) ([2]; Salivary gland, IV): 1.00 h | Vz/F (volume of distribution) ([2]; Salivary gland, IV): 0.797 L/kg | t1/2 (half-life) ([2]; Salivary gland, IV): 14.46 h | AUC (area under the concentration-time curve to infinity) ([2]; Spleen, IP): 6586 ng·h/mL | AUCt (area under the concentration-time curve) ([2]; Spleen, IP): 5011 ng·h/mL | CL/F (clearance) ([2]; Spleen, IP): 2.53 mL/min/kg | Cmax (peak concentration) ([2]; Spleen, IP): 253 ng/mL | Ke (elimination rate constant) ([2]; Spleen, IP): 0.031 h⁻¹ | MRT (mean residence time) ([2]; Spleen, IP): 31.38 h | Tmax (time to peak concentration) ([2]; Spleen, IP): 0.17 h | Vz/F (volume of distribution) ([2]; Spleen, IP): 4.868 L/kg | t1/2 (half-life) ([2]; Spleen, IP): 22.22 h | AUC (area under the concentration-time curve to infinity) ([2]; Spleen, IV): 6838 ng·h/mL | AUCt (area under the concentration-time curve) ([2]; Spleen, IV): 4686 ng·h/mL | CL/F (clearance) ([2]; Spleen, IV): 2.43 mL/min/kg | Cmax (peak concentration) ([2]; Spleen, IV): 195 ng/mL | Ke (elimination rate constant) ([2]; Spleen, IV): 0.027 h⁻¹ | MRT (mean residence time) ([2]; Spleen, IV): 38.00 h | Tmax (time to peak concentration) ([2]; Spleen, IV): 8.00 h | Vz/F (volume of distribution) ([2]; Spleen, IV): 5.353 L/kg | t1/2 (half-life) ([2]; Spleen, IV): 25.37 h
